{"source": "the RNAGym collection of RNA variant scans (doi:10.1038/s41586-018-0170-7)", "parents": {"B1": {"name": "tRNA (parent)", "chain": "GUUCCGUUGGCGUAAUGGUAACGCGUCUCCCUCCUAAGGAGAAGACUGCGGGUUCGAGUCCCGUACGGAACG"}}, "data": [{"variants_of": "B1", "assay": "yeast fitness, log relative to wild type (ln ratio); higher = fitter; tRNA-Arg(CCU), competitive growth, 37 C, 1 M NaCl", "procedure,_shortened": "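In BY4742 missing the chromosomal gene, a combinatorial tRNA-Arg(CCU) variant library was maintained on a HIS3 centromeric plasmid. Selection ran ~6.5 generations (~26.5 h) in SC-HIS 1M NaCl at 37 °C, following 4 generations in SC-HIS at 30 °C, with three outputs per input and variant counts by 125 bp paired-end Illumina sequencing. Fitness is the natural log of a genotype's generations relative to the wild type's, with generations taken as inverse-variance-weighted, OD-scaled log2 output/input frequency.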", "values": [{"variant": "ACUCCUUUGGCGUAAUGGUAACGCGUCUCCCUCCUAAGGAGAAGAUUGCGGGUUCGAGUCCCGUAAGGAUCG", "note": "[G1A U2C G6U C46U C66A A70U]", "yeast fitness (ln)": -0.184}, {"variant": "AUUCCAUUGGCGUAAUGGUAACGCGUCUCCCUCCUAAGGAGACGACUGCGGGUUCGAGUCCCGUAUGGGUUG", "note": "[G1A G6A A43C C66U A69G A70U C71U]", "yeast fitness (ln)": -0.402}, {"variant": "AUUCCGUUGGCGUAAUGGUAACGCGUCUCCCUCCUAAGGAGACGAUUGCGGGUUCGAGUCCCGUAAGGAGCG", "note": "[G1A A43C C46U C66A A70G]", "yeast fitness (ln)": -0.113}, {"variant": "GGUCCUUUGGCGUAAUGGUAACGCGUCUCCCUCCUAAGGAGACGACUGCGGGUUCGAGUCCCGUACGGAGUG", "note": "[U2G G6U A43C A70G C71U]", "yeast fitness (ln)": -0.282}, {"variant": "AGUCCAUUGGCGUAAUGGUAACGCGUCUCCCUCCUAAGGAGAAGAUUGCGGGUUCGAGUCCCGUAUGGGGUG", "note": "[G1A U2G G6A C46U C66U A69G A70G C71U]", "yeast fitness (ln)": -0.413}, {"variant": "GUUCCUUUGGCGUAAUGGUAACGCGUCUCCCUCCUAAGGAGACGACUGCGGGUUCGAGUCCCGUAAGGGGUG", "note": "[G6U A43C C66A A69G A70G C71U]", "yeast fitness (ln)": -0.299}, {"variant": "GCUCCUUUGGCGUAAUGGUAACGCGUUUCCCUCCUAAGGAGAAGAUUGCGGGUUCGAGUCCCGUAUGGAUCG", "note": "[U2C G6U C27U C46U C66U A70U]", "yeast fitness (ln)": -0.132}, {"variant": "AGUCCUUUGGCGUAAUGGUAACGCGUCUCCCUCCUAAGGAGAAGAUUGCGGGUUCGAGUCCCGUACGGAGCG", "note": "[G1A U2G G6U C46U A70G]", "yeast fitness (ln)": -0.282}, {"variant": "GCUCCAUUGGCGUAAUGGUAACGCGUUUCCCUCCUAAGGAGACGACUGCGGGUUCGAGUCCCGUAUGGAGCG", "note": "[U2C G6A C27U A43C C66U A70G]", "yeast fitness (ln)": -0.0396}, {"variant": "AUUCCUUUGGCGUAAUGGUAACGCGUUUCCCUCCUAAGGAGACGAUUGCGGGUUCGAGUCCCGUAAGGGGUG", "note": "[G1A G6U C27U A43C C46U C66A A69G A70G C71U]", "yeast fitness (ln)": -0.359}, {"variant": "GCUCCAUUGGCGUAAUGGUAACGCGUCUCCCUCCUAAGGAGACGACUGCGGGUUCGAGUCCCGUAUGGAUUG", "note": "[U2C G6A A43C C66U A70U C71U]", "yeast fitness (ln)": -0.305}, {"variant": "GUUCCAUUGGCGUAAUGGUAACGCGUCUCCCUCCUAAGGAGAAGAUUGCGGGUUCGAGUCCCGUACGGGAUG", "note": "[G6A C46U A69G C71U]", "yeast fitness (ln)": -0.109}, {"variant": "GGUCCGUUGGCGUAAUGGUAACGCGUCUCCCUCCUAAGGAGACGACUGCGGGUUCGAGUCCCGUAUGGAACG", "note": "[U2G A43C C66U]", "yeast fitness (ln)": -0.19}, {"variant": "AGUCCGUUGGCGUAAUGGUAACGCGUUUCCCUCCUAAGGAGACGAUUGCGGGUUCGAGUCCCGUAUGGAACG", "note": "[G1A U2G C27U A43C C46U C66U]", "yeast fitness (ln)": -0.231}, {"variant": "ACUCCAUUGGCGUAAUGGUAACGCGUCUCCCUCCUAAGGAGACGAUUGCGGGUUCGAGUCCCGUAUGGAUCG", "note": "[G1A U2C G6A A43C C46U C66U A70U]", "yeast fitness (ln)": -0.0467}, {"variant": "AGUCCGUUGGCGUAAUGGUAACGCGUCUCCCUCCUAAGGAGAAGAUUGCGGGUUCGAGUCCCGUAUGGAACG", "note": "[G1A U2G C46U C66U]", "yeast fitness (ln)": -0.0764}, {"variant": "GUUCCAUUGGCGUAAUGGUAACGCGUUUCCCUCCUAAGGAGAAGACUGCGGGUUCGAGUCCCGUACGGGUUG", "note": "[G6A C27U A69G A70U C71U]", "yeast fitness (ln)": -0.416}, {"variant": "GUUCCAUUGGCGUAAUGGUAACGCGUUUCCCUCCUAAGGAGACGAUUGCGGGUUCGAGUCCCGUAUGGGGUG", "note": "[G6A C27U A43C C46U C66U A69G A70G C71U]", "yeast fitness (ln)": -0.28}, {"variant": "GUUCCGUUGGCGUAAUGGUAACGCGUCUCCCUCCUAAGGAGACGAUUGCGGGUUCGAGUCCCGUAAGGAUCG", "note": "[A43C C46U C66A A70U]", "yeast fitness (ln)": -0.0196}, {"variant": "GUUCCGUUGGCGUAAUGGUAACGCGUUUCCCUCCUAAGGAGACGAUUGCGGGUUCGAGUCCCGUAAGGGUCG", "note": "[C27U A43C C46U C66A A69G A70U]", "yeast fitness (ln)": -0.156}, {"variant": "GCUCCGUUGGCGUAAUGGUAACGCGUUUCCCUCCUAAGGAGACGAUUGCGGGUUCGAGUCCCGUAUGGGUUG", "note": "[U2C C27U A43C C46U C66U A69G A70U C71U]", "yeast fitness (ln)": -0.46}, {"variant": "AGUCCAUUGGCGUAAUGGUAACGCGUUUCCCUCCUAAGGAGAAGAUUGCGGGUUCGAGUCCCGUAUGGAACG", "note": "[G1A U2G G6A C27U C46U C66U]", "yeast fitness (ln)": -0.258}, {"variant": "GCUCCUUUGGCGUAAUGGUAACGCGUCUCCCUCCUAAGGAGACGAUUGCGGGUUCGAGUCCCGUAAGGAAUG", "note": "[U2C G6U A43C C46U C66A C71U]", "yeast fitness (ln)": -0.077}, {"variant": "GUUCCGUUGGCGUAAUGGUAACGCGUUUCCCUCCUAAGGAGAAGACUGCGGGUUCGAGUCCCGUAUGGAAUG", "note": "[C27U C66U C71U]", "yeast fitness (ln)": -0.173}, {"variant": "GGUCCGUUGGCGUAAUGGUAACGCGUCUCCCUCCUAAGGAGAAGACUGCGGGUUCGAGUCCCGUAUGGAAUG", "note": "[U2G C66U C71U]", "yeast fitness (ln)": -0.181}, {"variant": "GUUCCUUUGGCGUAAUGGUAACGCGUCUCCCUCCUAAGGAGACGAUUGCGGGUUCGAGUCCCGUAUGGGGUG", "note": "[G6U A43C C46U C66U A69G A70G C71U]", "yeast fitness (ln)": -0.325}, {"variant": "GUUCCGUUGGCGUAAUGGUAACGCGUCUCCCUCCUAAGGAGAAGAUUGCGGGUUCGAGUCCCGUAUGGGUCG", "note": "[C46U C66U A69G A70U]", "yeast fitness (ln)": -0.0707}, {"variant": "GGUCCAUUGGCGUAAUGGUAACGCGUCUCCCUCCUAAGGAGAAGAUUGCGGGUUCGAGUCCCGUAAGGGUUG", "note": "[U2G G6A C46U C66A A69G A70U C71U]", "yeast fitness (ln)": -0.382}, {"variant": "GGUCCGUUGGCGUAAUGGUAACGCGUUUCCCUCCUAAGGAGACGACUGCGGGUUCGAGUCCCGUACGGGGCG", "note": "[U2G C27U A43C A69G A70G]", "yeast fitness (ln)": -0.238}]}]}
